Assay [1] concerns Jurkat. Briefly: Growth inhibition of human Jurkat cells. In kind it is functional, cell-based.
Assay [2] has as its system Jurkat. Kind of assay: Cytotoxicity against human Jurkat cells in presence and relative to TRAIL. In kind it is functional, cell-based. Put shortly:
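Jurkat cell proliferation test run with each isolate in combination with TRAIL, to measure enhancement of TRAIL cytotoxicity; values expressed relative to the cell proliferation rate at 0.125.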

The subject of assay [3] is Jurkat. Briefly: Growth inhibition of human Jurkat cells at 50 ug/mL. In kind it is functional.
Assay [4] has as its system Jurkat. Briefly: Cytotoxicity against human Jurkat cells in presence and relative to TRAIL at 50 ug/mL. In kind it is functional. Put shortly:
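Proliferation assay in Jurkat cells exposed to each isolated alkaloid together with TRAIL. Results are expressed relative to the cell proliferation rate at […].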

In brackets after ≈: the same amount, converted by molar mass.

The term IC50 denotes the concentration needed to halve the response being measured. For orientation: inhibition means the change of the read-out against control, counted positive when it falls. Lower therefore signals a weak effect. For the compound `COC(=O)c1cc2c(cn1)CCN1CC=C3C=C[C@H](OC)C[C@]321` [ERYMELANTHINE], the IC50 in the assay on Jurkat [1] and in the assay on Jurkat [2] was > 50 µg/mL throughout. The values for the inhibition at 50 µg/mL with Jurkat [3] and in the assay on Jurkat [4] were 1.1% and 24.2%, respectively.

As to `O=c1cc(-c2ccc(O)cc2)oc2cc(O)cc(O)c12` [APIGENIN], the IC50 was determined as 30 µg/mL (≈ 111 µM) in the assay with Jurkat [1] and 6.7 µg/mL (≈ 24.8 µM) in the assay on Jurkat [2].

For the compound `COc1cc2c(cc1O)CCN1CC=C3C=C[C@H](OC)C[C@]321` [ERYSODINE], the IC50 was 10.8 µg/mL (≈ 36.1 µM) in the assay with Jurkat [1] and 4.9 µg/mL (≈ 16.4 µM) in the assay with Jurkat [2].

Turning to `CO[C@H]1C=CC2=CC(=O)N3CCc4cc5c(cc4[C@]23C1)OCO5`, the half-inhibitory concentration (IC50) in the assay on Jurkat [1] was > 50 µg/mL; in the assay on Jurkat [2], 22 µg/mL (≈ 70.7 µM). Moreover, the inhibition at 50 µg/mL in the assay with Jurkat [3] was determined as 37%.

As to `COc1cc2c(cc1O)CC[N+]1([O-])CC=C3C=C[C@H](OC)C[C@]321` (stereo not given in full), the IC50 in the assay on Jurkat [1] and in the assay with Jurkat [2] was > 50 µg/mL in each case. For the same compound, the inhibition at 50 µg/mL with Jurkat [3] came to 2.4%; with Jurkat [4], 18.9%.

For the compound `CO[C@H]1C=CC2=CCN3CCc4cc5c(cc4[C@]23C1)OCO5` [ERYTHRALINE], the IC50 in the assay with Jurkat [1] was determined as 23 µg/mL (≈ 77.3 µM); in the assay on Jurkat [2], 5 µg/mL (≈ 16.8 µM).

Turning to `CC[C@]1(O)C[C@H]2CN(CCc3c([nH]c4ccccc34)[C@@](C(=O)OC)(c3cc4c(cc3OC)N(C=O)[C@H]3[C@@](O)(C(=O)OC)[C@H](OC(C)=O)[C@]5(CC)C=CCN6CC[C@]43[C@@H]65)C2)C1` [VINCRISTINE], the concentration for half-maximal inhibition (IC50) in the assay on Jurkat [1] turned out to be 0.0031 µg/mL (≈ 0.00376 µM).

In the case of `COc1cc2c(cc1O)[C@]13C[C@@H](OC)C=CC1=CCN3CC2` [ERYSOVINE], the half-maximal inhibitory concentration (IC50) with Jurkat [1] was found to be 24 µg/mL (≈ 80.2 µM); in the assay with Jurkat [2], 14.2 µg/mL (≈ 47.4 µM).

Regarding `COc1cc2c(cc1OC)[C@]13C[C@@H](OC)C=CC1=CCN3CC2` [ERYSOTRINE], the figures for the IC50 with Jurkat [1] and with Jurkat [2] were > 50 µg/mL and 7.2 µg/mL (≈ 23 µM), respectively. Moreover, the inhibition at 50 µg/mL with Jurkat [3] was determined as 45%.

For `COc1cc2c(cc1O[C@@H]1O[C@H](CO)[C@@H](O)[C@H](O)[C@H]1O)CCN1CC=C3C=C[C@H](OC)C[C@]321` [GRYCOERYSODINE], the half-maximal inhibitory concentration (IC50) with Jurkat [1] was > 50 µg/mL; in the assay on Jurkat [2] it was 44 µg/mL (≈ 95.3 µM). This compound came in with an inhibition at 50 µg/mL in the assay on Jurkat [3] of 4.7%.

As for `C[N+](C)(C)[C@H](Cc1c[nH]c2ccccc12)C(=O)[O-]` [HYPAPHORINE], the concentration for half-maximal inhibition (IC50) with Jurkat [1] and in the assay on Jurkat [2] was > 50 µg/mL throughout. Besides, the inhibition at 50 µg/mL came to 5.8% in the assay with Jurkat [3] and 20% with Jurkat [4].

These data come from ChEMBL document CHEMBL1139285, “TRAIL-enhancing activity of Erythrinan alkaloids from Erythrina velutina” (Bioorg Med Chem Lett, 2009).
